From ChEMBL document CHEMBL2346534, “Design, synthesis and in vitro anti-proliferative activity of 4,6-quinazolinediamines as potent EGFR-TK inhibitors” (Eur J Med Chem, 2013)

Legend:
UACC-62 = assay: Cytotoxicity against human UACC62 cells after 48 hrs by SRB assay; assay type: functional; conditions: UACC-62, 48 h
Method in brief: (§1)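 NCI 60 five-dose screen. Cells in RPMI 1640 with 5% FBS and 2 mM L-glutamine, plated at 5000–40,000 cells/well by doubling time, pre-incubated 24 h at 37 °C, 5% CO2. Time-zero plates TCA-fixed at drug addition. Final concentrations 0.01, 0.1, 1, 10 and 100 µM (DMSO stock), 48 h exposure. TCA fixation, 0.4% SRB stain, absorbance 515 nm. GI50 from [(Ti−Tz)/(C−Tz)]×100 = 50.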

UO-31 = assay: Cytotoxicity against human UO31 cells after 48 hrs by SRB assay; assay type: functional; conditions: UO-31, 48 h; method in brief: as §1
[1] = Cytotoxicity against human NCI-ADR-RES cells after 48 hrs by SRB assay; assay type: functional
Method in brief: (§2)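 NCI 60-panel five-dose screen. Cells in RPMI 1640 with 5% FBS and 2 mM L-glutamine are plated at 5000–40,000 cells/well by doubling time and preincubated 24 h at 37 °C in 5% CO2. Drug in DMSO is tested at 0.01, 0.1, 1, 10 and 100 μM for 48 h. Cells are TCA-fixed, stained with SRB and read at 515 nm. GI50 is the concentration giving 50% reduction in net protein increase relative to time-zero and control plates.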

HL-60(TB) = assay: Cytotoxicity against human HL-60(TB) cells after 48 hrs by SRB assay; assay type: functional; conditions: HL-60, 48 h
Method in brief: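 NCI 60-panel five-dose screen. Cells were grown in RPMI 1640 with 5% FBS and 2 mM L-glutamine and preincubated 24 h before dosing. Compound from DMSO stock was given at five 10-fold concentrations for 48 h at 37 °C, 5% CO2. Suspension cells were fixed with TCA (final 16%), SRB-stained, and read at 515 nm. GI50, TGI and LC50 came from time-zero, control and treated absorbances.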

SK-OV-3 = assay: Cytotoxicity against human SKOV3 cells after 48 hrs by SRB assay; assay type: functional; conditions: SK-OV-3, 48 h; method in brief: as §2
TK-10 = assay: Cytotoxicity against human TK10 cells after 48 hrs by SRB assay; assay type: functional; conditions: TK-10, 48 h; method in brief: as §1
SK-MEL-2 = assay: Cytotoxicity against human SK-MEL-2 cells after 48 hrs by SRB assay; assay type: functional; conditions: SK-MEL-2, 48 h; method in brief: as §2
786-0 = assay: Cytotoxicity against human 786-0 cells after 48 hrs by SRB assay; assay type: functional; conditions: 786-0, 48 h
Method in brief: (§3)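 NCI 60-panel five-dose screen. Cells in RPMI 1640 with 5% FBS and 2 mM L-glutamine, plated at 5000–40,000 cells/well by doubling time, preincubated 24 h at 37 °C/5% CO2. Drug from DMSO stock added at 0.01, 0.1, 1, 10 and 100 µM, then 48 h. TCA fixation, SRB stain, absorbance at 515 nm, time-zero plates included. GI50 = 50% reduction in net protein increase versus control.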

M14 = assay: Cytotoxicity against human M14 cells after 48 hrs by SRB assay; assay type: functional; conditions: M14, 48 h; method in brief: as §3
RPMI-8226 = assay: Cytotoxicity against human RPMI8226 cells after 48 hrs by SRB assay; assay type: functional; conditions: RPMI-8226, 48 h; method in brief: as §2
NCI-H460 = assay: Cytotoxicity against human NCI-H460 cells after 48 hrs by SRB assay; assay type: functional; conditions: NCI-H460, 48 h; method in brief: as §2
SN12C = assay: Cytotoxicity against human SN12C cells after 48 hrs by SRB assay; assay type: functional; method in brief: as §2
SK-MEL-5 = assay: Cytotoxicity against human SK-MEL-5 cells after 48 hrs by SRB assay; assay type: functional; conditions: SK-MEL-5, 48 h; method in brief: as §2
NCI-H522 = assay: Cytotoxicity against human NCI-H522 cells after 48 hrs by SRB assay; assay type: functional; conditions: NCI-H522, 48 h; method in brief: as §2
A498 = assay: Cytotoxicity against human A498 cells after 48 hrs by SRB assay; assay type: functional; conditions: A498, 48 h; method in brief: as §3
HT-29 = assay: Cytotoxicity against human HT-29 cells after 48 hrs by SRB assay; assay type: functional; conditions: HT-29, 48 h; method in brief: as §3
Hs-578T = assay: Cytotoxicity against human Hs578T cells after 48 hrs by SRB assay; assay type: functional; method in brief: as §3
T47D = assay: Cytotoxicity against human T47D cells after 48 hrs by SRB assay; assay type: functional; method in brief: as §1
BT-549 = assay: Cytotoxicity against human BT549 cells after 48 hrs by SRB assay; assay type: functional; conditions: BT-549, 48 h; method in brief: as §3
SNB-19 = assay: Cytotoxicity against human SNB19 cells after 48 hrs by SRB assay; assay type: functional; conditions: SNB-19, 48 h; method in brief: as §2
[2] = molecular target: Epidermal growth factor receptor (Homo sapiens, UniProt P00533); assay: Inhibition of EGFR tyrosine kinase (unknown origin) using poly (Glu,Tyr) as substrate after 30 mins by ADP-GloTM assay
OVCAR-8 = assay: Cytotoxicity against human OVCAR8 cells after 48 hrs by SRB assay; assay type: functional; conditions: OVCAR-8, 48 h; method in brief: as §2
[3] = Cytotoxicity against human EKVX cells after 48 hrs by SRB assay; assay type: functional; method in brief: as §3
SR = assay: Cytotoxicity against human SR cells after 48 hrs by SRB assay; assay type: functional; method in brief: as §2
RXF 393 = assay: Cytotoxicity against human RXF393 cells after 48 hrs by SRB assay; assay type: functional; conditions: RXF 393, 48 h; method in brief: as §2
[4] = read-out: LC50 (the source's name)

Epidermal growth factor receptor, sequence (P00533 whole entry): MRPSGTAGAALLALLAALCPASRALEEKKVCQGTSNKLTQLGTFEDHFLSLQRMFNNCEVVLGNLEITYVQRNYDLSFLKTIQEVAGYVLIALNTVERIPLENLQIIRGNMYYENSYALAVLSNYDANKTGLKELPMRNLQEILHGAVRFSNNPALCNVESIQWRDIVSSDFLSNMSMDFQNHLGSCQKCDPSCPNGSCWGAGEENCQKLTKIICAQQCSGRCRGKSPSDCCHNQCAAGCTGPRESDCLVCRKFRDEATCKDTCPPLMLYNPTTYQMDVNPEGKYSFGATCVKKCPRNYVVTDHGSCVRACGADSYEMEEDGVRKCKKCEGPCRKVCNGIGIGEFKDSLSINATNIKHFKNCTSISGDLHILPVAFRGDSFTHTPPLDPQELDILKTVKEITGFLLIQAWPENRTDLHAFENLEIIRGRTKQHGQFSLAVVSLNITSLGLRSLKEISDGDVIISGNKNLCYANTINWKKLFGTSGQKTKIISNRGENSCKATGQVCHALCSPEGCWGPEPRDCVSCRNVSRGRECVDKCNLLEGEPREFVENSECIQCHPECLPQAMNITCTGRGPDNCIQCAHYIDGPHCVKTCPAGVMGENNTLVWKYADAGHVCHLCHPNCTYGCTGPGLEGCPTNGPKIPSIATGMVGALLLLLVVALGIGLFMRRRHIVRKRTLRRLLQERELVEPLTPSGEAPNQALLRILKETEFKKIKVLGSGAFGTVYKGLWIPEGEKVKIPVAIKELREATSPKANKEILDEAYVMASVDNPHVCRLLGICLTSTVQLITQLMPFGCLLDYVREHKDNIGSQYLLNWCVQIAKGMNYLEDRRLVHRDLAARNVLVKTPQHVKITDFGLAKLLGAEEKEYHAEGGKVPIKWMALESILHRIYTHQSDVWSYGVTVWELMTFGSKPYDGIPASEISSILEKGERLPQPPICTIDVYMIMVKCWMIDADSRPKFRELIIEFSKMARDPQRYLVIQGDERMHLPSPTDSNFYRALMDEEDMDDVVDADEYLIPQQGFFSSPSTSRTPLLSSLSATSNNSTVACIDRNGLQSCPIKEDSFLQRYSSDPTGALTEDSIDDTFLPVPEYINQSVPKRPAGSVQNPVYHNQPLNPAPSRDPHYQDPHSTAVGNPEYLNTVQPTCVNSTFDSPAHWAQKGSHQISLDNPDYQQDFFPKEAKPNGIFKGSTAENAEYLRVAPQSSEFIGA

NC(=O)Nc1ccc2ncnc(Nc3ccc(Cl)cc3)c2c1
GI50 (UACC-62): 13.5 µM | TGI (UACC-62): 32.2 µM | CC50 (UACC-62; [4]): 77 µM | GI50 (UO-31): 4.22 µM | TGI (UO-31): 43 µM | CC50 (UO-31; [4]): > 100 µM | GI50 [1]: 19.5 µM | TGI [1]: > 100 µM | CC50 [1, 4]: > 100 µM | GI50 (HL-60(TB)): 24.4 µM | TGI (HL-60(TB)): 69.8 µM | CC50 (HL-60(TB); [4]): > 100 µM | GI50 (SK-OV-3): 3.52 µM | TGI (SK-OV-3): 20.5 µM | CC50 (SK-OV-3; [4]): > 100 µM | GI50 (TK-10): 0.98 µM | TGI (TK-10): 16.2 µM | CC50 (TK-10; [4]): > 100 µM | GI50 (SK-MEL-2): 15.1 µM | TGI (SK-MEL-2): 42.7 µM | CC50 (SK-MEL-2; [4]): > 100 µM | GI50 (786-0): 20.7 µM | TGI (786-0): 88.9 µM | CC50 (786-0; [4]): > 100 µM | GI50 (M14): 25 µM | TGI (M14): 76 µM | CC50 (M14; [4]): > 100 µM | GI50 (RPMI-8226): 20.5 µM | TGI (RPMI-8226): 78.9 µM | CC50 (RPMI-8226; [4]): > 100 µM | GI50 (NCI-H460): 22.4 µM | TGI (NCI-H460): > 100 µM | CC50 (NCI-H460; [4]): > 100 µM | GI50 (SN12C): 11.1 µM | TGI (SN12C): 50 µM | CC50 (SN12C; [4]): > 100 µM | GI50 (SK-MEL-5): 13.5 µM | TGI (SK-MEL-5): 30.7 µM | CC50 (SK-MEL-5; [4]): 70.1 µM | GI50 (NCI-H522): 2.4 µM | TGI (NCI-H522): 20.9 µM | CC50 (NCI-H522; [4]): > 100 µM | GI50 (A498): 0.45 µM | TGI (A498): 13 µM | CC50 (A498; [4]): 64.8 µM | GI50 (HT-29): 24 µM | TGI (HT-29): > 100 µM | CC50 (HT-29; [4]): > 100 µM | GI50 (Hs-578T): 14.8 µM | TGI (Hs-578T): 55.9 µM | CC50 (Hs-578T; [4]): > 100 µM | GI50 (T47D): 6.47 µM | TGI (T47D): 72.3 µM | CC50 (T47D; [4]): > 100 µM | GI50 (BT-549): 18.2 µM | TGI (BT-549): 79.3 µM | CC50 (BT-549; [4]): > 100 µM | GI50 (SNB-19): 9.02 µM | TGI (SNB-19): > 100 µM | CC50 (SNB-19; [4]): > 100 µM | IC50 [2]: 0.061 µM | GI50 (OVCAR-8): 21.7 µM | TGI (OVCAR-8): > 100 µM | CC50 (OVCAR-8; [4]): > 100 µM | GI50 [3]: 0.37 µM | TGI [3]: 4.46 µM | CC50 [3, 4]: > 100 µM | GI50 (SR): 19.1 µM | TGI (SR): 75.6 µM | CC50 (SR; [4]): > 100 µM | GI50 (RXF 393): 15.1 µM | TGI (RXF 393): 75.9 µM | CC50 (RXF 393; [4]): > 100 µM
